Our source for the IC50 values is ChEMBL document CHEMBL2401716, “Design and stereoselective synthesis of novel isosteviol-fused pyrazolines and pyrazoles as potential anticancer agents” (Eur J Med Chem, 2013).

Format in all cases: functional, cell-based
The test system of test [1] is Raji. Briefly: Antiproliferative activity against human Raji cells after 48 hrs by MTT assay. Summed up:
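Human B-lymphoma Raji line kept in RPMI-1640 with 10% FBS and 100 U/mL penicillin at 37 °C, 5% CO2, humidified. Cells were plated in 96 wells and treated with compounds for 48 h. MTT (0.5 mg/mL) was added for 4 h, then formazan was taken up in DMSO after supernatant removal and read at 570 nm. Cisplatin served as positive control.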

The test system of test [2] is A549. Put plainly: Antiproliferative activity against human A549 cells after 48 hrs by MTT assay. The conditions noted are these: A549, 48 h. An outline of the steps: (§1)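 Cells seeded in 96-well plates and exposed to compounds for 48 h at 37 °C, 5% CO2. MTT (0.5 mg/mL) then added for 4 h. Supernatant removed, formazan dissolved in DMSO, and OD read at 570 nm. Cisplatin served as positive control.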

The test system of test [3] is SGC-7901. Put plainly: Antiproliferative activity against human SGC7901 cells after 48 hrs by MTT assay. To be noted: SGC-7901, 48 h. Summed up:
as §1

Test [4] concerns HeLa. Put plainly: Antiproliferative activity against human HeLa cells after 48 hrs by MTT assay. An outline of the steps: as §1
For orientation: Tetrazolium assays rely on reduction of a dye to a coloured formazan, in cell work by metabolically active cells.

Usually IC50 stands for the point on the concentration scale where inhibition reaches its midpoint. Lower therefore signals higher potency. For `CCOC(=O)[C@]1(C)CCC[C@@]2(C)[C@@H]3CC[C@@]4(C)C[C@]3(CC[C@@H]21)[C@@H]1CN(c2ccc(Cl)c(Cl)c2)N=C14`, the IC50 in test [1], in test [2], in test [3] and in test [4] was above 50 µM each time.

`CCOC(=O)[C@]1(C)CCC[C@@]2(C)[C@@H]3CC[C@@]4(C)C[C@]3(CC[C@@H]21)c1cnn(-c2ccccc2C)c14`: the concentration for half-maximal inhibition (IC50) in test [1] turned out to be 7.71 µM; in test [2], 19 µM; in test [3], 35.3 µM; in test [4] it was 15.2 µM.

Take `CCOC(=O)[C@]1(C)CCC[C@@]2(C)[C@@H]3CC[C@@]4(C)C[C@]3(CC[C@@H]21)[C@@H]1CN(c2ccccc2)N=C14`: the concentration for half-maximal inhibition (IC50) in test [1] is 14 µM; in test [2], 28.3 µM; in test [3], above 50 µM; in test [4], above 50 µM.

As to `CCOC(=O)[C@]1(C)CCC[C@@]2(C)[C@@H]3CC[C@@]4(C)C[C@]3(CC[C@@H]21)c1cnn(-c2ccc(F)cc2F)c14`, the IC50 is 9.96 µM in test [1], 20.1 µM in test [2], 28.4 µM in test [3] and above 50 µM in test [4].

For the molecule `CCOC(=O)[C@]1(C)CCC[C@@]2(C)[C@@H]3CC[C@@]4(C)C[C@]3(CC[C@@H]21)c1cnn(-c2ccc(C)cc2)c14`, the half-inhibitory concentration (IC50) is 8.61 µM in test [1], 18.8 µM in test [2], 34.9 µM in test [3] and above 50 µM in test [4].

With `CCOC(=O)[C@]1(C)CCC[C@@]2(C)[C@@H]3CC[C@@]4(C)C[C@]3(CC[C@@H]21)[C@@H]1CN(c2ccccc2C)N=C14`, the 50% inhibitory concentration (IC50) in test [1] was 19.9 µM; in test [2], above 50 µM; in test [3], above 50 µM; in test [4], above 50 µM.

In the case of `CCOC(=O)[C@]1(C)CCC[C@@]2(C)[C@@H]3CC[C@@]4(C)C[C@]3(CC[C@@H]21)[C@@H]1CN(c2cccc(Cl)c2)N=C14`, the concentration for half-maximal inhibition (IC50) was 4.57 µM in test [1], above 50 µM in test [2], above 50 µM in test [3] and above 50 µM in test [4].

As to `CCOC(=O)[C@]1(C)CCC[C@@]2(C)[C@@H]3CC[C@@]4(C)C[C@]3(CC[C@@H]21)c1cnn(-c2ccccc2Cl)c14`, the half-maximal inhibitory concentration (IC50) in test [1] was found to be 10.1 µM; in test [2], 21.5 µM; in test [3], 25.4 µM; in test [4], 34.6 µM.

Regarding `CCOC(=O)[C@]1(C)CCC[C@@]2(C)[C@@H]3CC[C@@]4(C)C[C@]3(CC[C@@H]21)c1cnn(-c2cc(C)cc(C)c2)c14`, the half-inhibitory concentration (IC50) in test [1] is 12.5 µM; in test [2] it was above 50 µM; in test [3], above 50 µM; in test [4] it was above 50 µM.

Turning to `CCOC(=O)[C@]1(C)CCC[C@@]2(C)[C@@H]3CC[C@@]4(C)C[C@]3(CC[C@@H]21)[C@@H]1CN(c2ccc(Br)cc2)N=C14`, the IC50 in test [1], in test [2], in test [3] and in test [4] was above 50 µM each time.

For the molecule `CCOC(=O)[C@]1(C)CCC[C@@]2(C)[C@@H]3CC[C@@]4(C)C[C@]3(CC[C@@H]21)[C@@H]1CN(c2cccc(C(F)(F)F)c2)N=C14`, the 50% inhibitory concentration (IC50) in test [1] was 7.21 µM; in test [2] it was above 50 µM; in test [3], above 50 µM; in test [4] it was above 50 µM.

On to `CCOC(=O)[C@]1(C)CCC[C@@]2(C)[C@@H]3CC[C@@]4(C)C[C@]3(CC[C@@H]21)c1cnn(-c2cccc(Br)c2)c14`, for which the IC50 was 3.27 µM in test [1], 26.5 µM in test [2], 34.9 µM in test [3] and above 50 µM in test [4].

`CCOC(=O)[C@]1(C)CCC[C@@]2(C)[C@@H]3CC[C@@]4(C)C[C@]3(CC[C@@H]21)c1cnn(-c2cc(C)ccc2C)c14`: the IC50 in test [1] is 7.94 µM; in test [2], 17.1 µM; in test [3], 33 µM; in test [4] it was 34.3 µM.

Take `CCOC(=O)[C@]1(C)CCC[C@@]2(C)[C@@H]3CC[C@@]4(C)C[C@]3(CC[C@@H]21)c1cnn(-c2ccccc2F)c14`: the half-maximal inhibitory concentration (IC50) in test [1] was 4.15 µM; in test [2], 27 µM; in test [3], 35.6 µM; in test [4] it was above 50 µM.

As for `CCOC(=O)[C@]1(C)CCC[C@@]2(C)[C@@H]3CC[C@@]4(C)C[C@]3(CC[C@@H]21)[C@@H]1CN(c2cc(Cl)cc(Cl)c2)N=C14`, the IC50 was above 50 µM in test [1], above 50 µM in test [2], above 50 µM in test [3] and 24.6 µM in test [4].

For the molecule `CCOC(=O)[C@]1(C)CCC[C@@]2(C)[C@@H]3CC[C@@]4(C)C[C@]3(CC[C@@H]21)[C@@H]1CN(c2cccc(C)c2C)N=C14`, the IC50 in test [1] was 8.82 µM; in test [2] it was above 50 µM; in test [3], 31.9 µM; in test [4], above 50 µM.

For `CCOC(=O)[C@]1(C)CCC[C@@]2(C)[C@@H]3CC[C@@]4(C)C[C@]3(CC[C@@H]21)c1cnn(-c2cc(Cl)ccc2Cl)c14`, the 50% inhibitory concentration (IC50) in test [1] was 11.7 µM; in test [2], above 50 µM; in test [3] it was above 50 µM; in test [4], above 50 µM.

Regarding `CCOC(=O)[C@]1(C)CCC[C@@]2(C)[C@@H]3CC[C@@]4(C)C[C@]3(CC[C@@H]21)[C@@H]1CN(c2ccc(F)cc2)N=C14`, the IC50 was 4.51 µM in test [1], above 50 µM in test [2], above 50 µM in test [3] and above 50 µM in test [4].

Regarding `CCOC(=O)[C@]1(C)CCC[C@@]2(C)[C@@H]3CC[C@@]4(C)C[C@]3(CC[C@@H]21)[C@@H]1CN(c2ccc(Cl)cc2Cl)N=C14`, the IC50 was 22.9 µM in test [1], above 50 µM in test [2], above 50 µM in test [3] and above 50 µM in test [4].

As to `CCOC(=O)[C@]1(C)CCC[C@@]2(C)[C@@H]3CC[C@@]4(C)C[C@]3(CC[C@@H]21)c1cnn(-c2ccccc2)c14`, the half-maximal inhibitory concentration (IC50) was 11.4 µM in test [1], 25.4 µM in test [2], 17.6 µM in test [3] and 42.5 µM in test [4].

Turning to `CCOC(=O)[C@]1(C)CCC[C@@]2(C)[C@@H]3CC[C@@]4(C)C[C@]3(CC[C@@H]21)c1cnn(-c2ccc(F)cc2)c14`, the IC50 in test [1] is 7.01 µM; in test [2], 22.3 µM; in test [3], 25.6 µM; in test [4] it was above 50 µM.

With `CCOC(=O)[C@]1(C)CCC[C@@]2(C)[C@@H]3CC[C@@]4(C)C[C@]3(CC[C@@H]21)c1cnn(-c2c(C)cccc2C)c14`, the IC50 stood at 2.09 µM in test [1], 11.8 µM in test [2], 9.17 µM in test [3] and 20.3 µM in test [4].

Regarding `CCOC(=O)[C@]1(C)CCC[C@@]2(C)[C@@H]3CC[C@@]4(C)C[C@]3(CC[C@@H]21)c1cnn(-c2ccc(C)c(C)c2)c14`, the IC50 was determined as 6.5 µM in test [1], 15.8 µM in test [2], 38.1 µM in test [3] and 38.2 µM in test [4].

`CCOC(=O)[C@]1(C)CCC[C@@]2(C)[C@@H]3CC[C@@]4(C)C[C@]3(CC[C@@H]21)[C@@H]1CN(c2ccc(C)cc2)N=C14`: the half-maximal inhibitory concentration (IC50) stood at 3.91 µM in test [1], 13.7 µM in test [2], 29.4 µM in test [3] and 29.1 µM in test [4].

On to `CCOC(=O)[C@]1(C)CCC[C@@]2(C)[C@@H]3CC[C@@]4(C)C[C@]3(CC[C@@H]21)c1cnn(-c2cccc(C)c2)c14`, for which the 50% inhibitory concentration (IC50) in test [1] was 4.84 µM; in test [2], 12.4 µM; in test [3], 13.6 µM; in test [4] it was above 50 µM.

For `CCOC(=O)[C@]1(C)CCC[C@@]2(C)[C@@H]3CC[C@@]4(C)C[C@]3(CC[C@@H]21)[C@@H]1CN(c2ccc(F)cc2F)N=C14`, the IC50 in test [1] was 13.5 µM; in test [2], above 50 µM; in test [3], above 50 µM; in test [4] it was above 50 µM.

For the molecule `CCOC(=O)[C@]1(C)CCC[C@@]2(C)[C@@H]3CC[C@@]4(C)C[C@]3(CC[C@@H]21)[C@@H]1CN(c2ccc(OC)cc2)N=C14`, the half-maximal inhibitory concentration (IC50) in test [1] came out at 12.2 µM; in test [2], 17.8 µM; in test [3], 34 µM; in test [4], 31.2 µM.

As for `CCOC(=O)[C@]1(C)CCC[C@@]2(C)[C@@H]3CC[C@@]4(C)C[C@]3(CC[C@@H]21)c1cnn(-c2cc(F)ccc2F)c14`, the 50% inhibitory concentration (IC50) in test [1] is 7.11 µM; in test [2], above 50 µM; in test [3], above 50 µM; in test [4] it was above 50 µM.

For the molecule `CCOC(=O)[C@]1(C)CCC[C@@]2(C)[C@@H]3CC[C@@]4(C)C[C@]3(CC[C@@H]21)c1cnn(-c2ccc(C)cc2C)c14`, the half-inhibitory concentration (IC50) was determined as 6.55 µM in test [1], 16.5 µM in test [2], 18.7 µM in test [3] and 43.3 µM in test [4].

On to `CCOC(=O)[C@]1(C)CCC[C@@]2(C)[C@@H]3CC[C@@]4(C)C[C@]3(CC[C@@H]21)[C@@H]1CN(c2cc(Cl)ccc2Cl)N=C14`, for which the concentration for half-maximal inhibition (IC50) in test [1] is 25.6 µM; in test [2] it was above 50 µM; in test [3], above 50 µM; in test [4], above 50 µM.

Take `CCOC(=O)[C@]1(C)CCC[C@@]2(C)[C@@H]3CC[C@@]4(C)C[C@]3(CC[C@@H]21)[C@@H]1CN(c2cccc(F)c2)N=C14`: the half-inhibitory concentration (IC50) in test [1] is 29.1 µM; in test [2] it was above 50 µM; in test [3], above 50 µM; in test [4], above 50 µM.

For `CCOC(=O)[C@]1(C)CCC[C@@]2(C)[C@@H]3CC[C@@]4(C)C[C@]3(CC[C@@H]21)[C@@H]1CN(c2cc(C)ccc2C)N=C14`, the IC50 was 12.6 µM in test [1], above 50 µM in test [2], 22.5 µM in test [3] and 30.3 µM in test [4].
